The results in this text go back to ChEMBL document CHEMBL1131003, “Nonsymmetric P2/P2' cyclic urea HIV protease inhibitors. Structure-activity relationship, bioavailability, and resistance profile of monoindazole-substituted P2 analogues” (J Med Chem, 1998).

Broadly, the IC90 is the concentration at which the effect reaches the 90% level. A lower IC90 goes with greater potency. In general, Cmax refers to the highest concentration seen after dosing. For orientation: Ki means a dissociation constant, usually derived from enzyme kinetics or from competition with a known ligand. Broadly, the bioavailability is dose-corrected exposure relative to a reference, in per cent. Low readings indicate little systemic uptake, high ones much systemic uptake.

One data set has as its system MT2. The experiment in a line: Antiviral potency evaluated by measuring accumulation of viral RNA transcripts 3 days after infection of MT-2 cells with HIV-1 RF. In kind it is functional. The settings on record: Homo sapiens, MT2, 72 h.
A short description of data set [1]: Peak plasma concentration was measured in dogs. In kind it is ADME, organism-based, Canis lupus familiaris. The settings on record: dog.
Data set [2] deals with Human immunodeficiency virus type 1 protease (Human immunodeficiency virus 1, UniProt Q72874). Nature of the data set: Inhibitory activity against HIV protease. Summed up:
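Ki for HIV protease, measured by cleavage of a fluorescent substrate with HPLC analysis, following the earlier method.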

Data set [3] can be described thus: Oral bioavailability in dog (dose 10 mg/kg). The settings on record: in vivo. Type of data set: ADME, organism-based, Canis lupus familiaris. The procedure, abridged: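 Dogs, n = 3 per group, given 10 mg/kg in a propylene glycol/polyethylene glycol 400/water formulation, dosed orally and intravenously. F% = AUC po/AUC iv, with AUC from time zero to infinity of the plasma concentration-time curve, normalized for dose.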

The target in data set [4] is Human immunodeficiency virus type 1 protease (Human immunodeficiency virus 1) (UniProt Q72874). The experiment in a line: Antiviral activity against ritonavir virus (HIV-1 mutated at 46I/63P/71V/82F/84V and resistant to ritonavir). Type of data set: functional. Summed up:
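Mutant HIV-1 viruses carrying protease substitutions seen in ritonavir- or indinavir-treated patient isolates; the ritonavir virus carries 46I/63P/71V/82F/84V. IC90 read from a viral p24 readout, following the earlier method.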

Data set [5] has the same target. Nature of the data set: Antiviral activity against indinavir virus (HIV-1 mutated at 10R/63P/71V/82T/84V and resistant to indinavir).
For data set [6] the target is unchanged. The experiment in a line: Antiviral activity against mutant virus HIV-1 mutant (84V/82F) strain. In kind it is functional. Summed up: (§1)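 I84V single and I84V/V82F double mutant HIV-1, both from in vitro selection under a cyclic urea inhibitor. IC90 measured by yield reduction assay.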
The target is the same in data set [7]. The experiment in a line: Antiviral activity against mutant virus HIV-1 mutant (84V) strain. Type of data set: functional. Summed up:
as §1

Take `CNc1cccc(CN2C(=O)N(Cc3ccc4[nH]ncc4c3)[C@H](Cc3ccccc3)[C@H](O)[C@@H](O)[C@H]2Cc2ccccc2)c1`: it took 8 nM to reach the 90% level in the data set with MT2 (IC90). This compound also registered a Cmax in data set [1] of 8 µM. In addition, the Ki in data set [2] was found to be 0.039 nM. This compound also returned a bioavailability in data set [3] of 92%.

In the case of `CNc1cc(CN2C(=O)N(Cc3ccc4[nH]ncc4c3)[C@H](Cc3ccccc3)[C@H](O)[C@@H](O)[C@H]2Cc2ccccc2)ccc1F`, the 90% effect level in the data set on MT2 (IC90) was put at 7 nM. For the same compound, the concentration in data set [1] peaked (Cmax) at 0.67 µM. Moreover, in data set [2], affinity was put at a Ki of 0.027 nM. Moreover, the bioavailability in data set [3] was 14%.

In the data set with MT2, `Nc1cccc(CN2C(=O)N(Cc3ccc4[nH]ncc4c3)[C@H](Cc3ccccc3)[C@H](O)[C@@H](O)[C@H]2Cc2ccccc2)c1` displayed an IC90 of 11 nM. Moreover, the IC90 mutant/IC90 WT in data set [4] was found to be 75; in data set [5] it was 20; in data set [6], 200; in data set [7], 6.8. In addition, the Cmax in data set [1] came out at 7.2 µM. The same compound returned a Ki in data set [2] of 0.03 nM. Moreover, the bioavailability in data set [3] is 93%.

In the case of `O=C(Nc1nccs1)c1cccc(CN2C(=O)N(Cc3ccc4[nH]ncc4c3)[C@H](Cc3ccccc3)[C@H](O)[C@@H](O)[C@H]2Cc2ccccc2)c1`, in the data set on MT2, it took 8 nM to reach the 90% level (IC90). Also, the IC90 mutant/IC90 WT amounted to 9 in data set [4], 7.3 in data set [5], 22 in data set [6] and 2 in data set [7]. The compound also yielded a Ki in data set [2] of 0.016 nM.

With `Nc1ccc(CN2C(=O)N(Cc3ccc4[nH]ncc4c3)[C@H](Cc3ccccc3)[C@H](O)[C@@H](O)[C@H]2Cc2ccccc2)cc1`, in the data set on MT2, the 90% effect level (IC90) was put at 11 nM. The results for the IC90 mutant/IC90 WT in data set [4], in data set [6] and in data set [7] were 170, 240 and 31, respectively. Further, the Cmax in data set [1] was found to be 10.6 µM. Besides, the Ki in data set [2] worked out at 0.03 nM. For the same compound, in data set [3], the bioavailability turned out to be 100%.

With `O=C1N(Cc2ccc(CO)cc2)[C@H](Cc2ccccc2)[C@H](O)[C@@H](O)[C@@H](Cc2ccccc2)N1Cc1ccc(CO)cc1` [DMP-323], the IC90 in the data set with MT2 amounted to 57 nM. Besides, the IC90 mutant/IC90 WT in data set [4] was 93; in data set [5], 18; in data set [6] it was 97; in data set [7], 28.

In the data set with MT2, `CC(=O)c1cccc(CN2C(=O)N(Cc3ccc4[nH]ncc4c3)[C@H](Cc3ccccc3)[C@H](O)[C@@H](O)[C@H]2Cc2ccccc2)c1` displayed an IC90 of 15 nM. Moreover, in data set [1], the Cmax stood at 1.3 µM. In data set [2], this compound displayed a Ki of 0.036 nM. This compound yielded a bioavailability in data set [3] of 25%.
